Compound activity (PubChem)
CRFR2-BP ag – agonists of human CRF-binding protein/CRF-R2 receptor complex; activation, % at 13.2 µM; HEK293 CRF-R2/CRF-BP, calcium dye fluorescence (FLIPR); percent of saturating CRF peptide response; 350,000 tested, 0.46% active;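 active = activation of at least 50%, plus an integration ratio under a set limit after plate pattern correction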
ANO1 activ – activates or potentiates the mouse TMEM16A chloride channel. Q8BHY3. HEK293 TMEM16A/YFP-H148Q/I152L, iodide quench fluorescence; stronger effect = lower value. B-score at 10 µM. 340,000 tested, 0.3% active. AID 623877;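 active = fluorescence-ratio B-score plate-corrected deviation score at least 3 library SD below zero, with starting fluorescence score within 5 deviations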;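 note: channel opened by trigger with iodide after compound preincubation; score built on the fluorescence ratio of max minus min over baseline; more negative score means more quench and so TMEM16A activation or potentiation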
TAAR1 antag – human TAAR1 antagonism | inhibition, % at 3 µM | Q96RJ0 | CHO RD-HGA16 TAAR1, Fluo-8 calcium fluorescence, antagonist | 360,000 tested, 1.5% active;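 active = inhibition above a per-plate cutoff, the mean inhibition of test compounds on that plate plus 3 SD, cut at about 49% in these data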
Target sequence (Q96RJ0 whole entry, looked up): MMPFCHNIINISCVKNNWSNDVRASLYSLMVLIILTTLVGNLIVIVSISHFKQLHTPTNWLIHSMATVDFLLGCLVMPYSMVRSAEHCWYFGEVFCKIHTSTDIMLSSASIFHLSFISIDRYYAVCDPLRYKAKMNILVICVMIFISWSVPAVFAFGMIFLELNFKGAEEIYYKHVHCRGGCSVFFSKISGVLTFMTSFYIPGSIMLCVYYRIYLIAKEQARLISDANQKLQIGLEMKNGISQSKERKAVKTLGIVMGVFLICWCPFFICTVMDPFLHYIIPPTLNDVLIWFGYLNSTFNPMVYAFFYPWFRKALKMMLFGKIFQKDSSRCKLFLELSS
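Material: RD-HGA16 CHO cells with stable hTAAR1 and Gα16; Dosing: single nominal final test compound concentration of 3 µM; Schedule: seeding 17-24 h prior, 75-min 37 °C, 30-min RT dye loading; Detection: kinetic Fluo-8 calcium fluorescence measurement; Measure: % inhibition from peak post-agonist over basal fluorescence ratio; Benchmarks: vehicle and agonist controls.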
TMEM16A inh – blocks the mouse calcium-activated chloride channel TMEM16A; Q8BHY3; HEK293 TMEM16A/YFP iodide influx fluorescence, ionomycin; normalized B-score (activity score, 25-100; higher = stronger inhibition) at 10 µM; 310,000 tested, 1.2% active; AID 588511;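 active = ratio plate-corrected score three or more library SD toward inhibition, starting fluorescence score within five deviations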;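 note: score derived from kinetic fluorescence span divided by baseline fluorescence per well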
CRFR2-BP antag – antagonists of CRF-binding protein/CRF-R2 receptor complex | 350,000 tested, 0.59% active | HEK293 CRF-R2/CRF-BP, CRF-induced calcium fluorescence | inhibition, % at 11.8 µM;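 active = inhibition of the ligand-induced calcium signal above about 50% at the single tested concentration, limit read from the data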
TAAR1 agonist – human TAAR1 agonism; activation, % at 3 µM; CHO RD-HGA16 TAAR1, Fluo-8 calcium fluorescence; vehicle wells 0%, saturating PEA agonist 100%; 360,000 tested, 0.99% active;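 active = activation above the mean activation of all test compounds in the run plus 3 SD, cut at about 38% in these data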
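Test system: RD-HGA16 (CHO) cells co-expressing Gα16 and hTAAR1 / Benchmarks: DMSO vehicle as 0%, PEA at EC100 as 100% / Repeats: no replicates (n 1) / Measure: % activation from peak over basal fluorescence ratio, DMSO-to-PEA scaled / Timing: 17-24 h plating, Fluo-8 75 min 37 °C, 30 min RT / Technique: kinetic Fluo-8 calcium fluorescence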
nonsel antag count – nonselective antagonism, TAAR1 counter-screen; AID 651780; 2,400 tested, 77% active; counterscreen cell line, calcium fluorescence, antagonist mode; inhibition, % at 3 µM; shares compounds with TAAR1 antag; in the data active = inhibition above about 22%;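 note: CHO-Ga16 host cells stimulated with ATP at an EC80 level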
TAAR1 ant conf – confirmation of human TAAR1 antagonists. shares compounds with TAAR1 antag. TAAR1-expressing cells, fluorescence antagonist read-out. inhibition, % at 3 µM. 2,400 tested, 40% active; in the data active = inhibition above about 49%;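 note: CHO-Ga16 host cells challenged with agonist PEA near its EC80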
Ga16 nonsel ag – counter-screen for TAAR1 antagonists: nonselective Ga16 agonists; shares compounds with TAAR1 antag; 2,400 tested, 18% active; AID 651953; activation, % at 3 µM; Ga16-expressing cells, calcium fluorescence, agonist counterscreen; in the data active = activation above about 12%
TAAR1 ag count – counter-screen for human TAAR1 antagonists: TAAR1 agonists | AID 651955 | shares compounds with TAAR1 antag | hTAAR1 cell line, fluorescence activation, agonist mode | activation, % at 3 µM | 2,400 tested, 2% active; in the data active = activation above about 37%;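 note: CHO cells stably expressing TAAR1 with calcium dye readout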
A number is an active result; . = inactive; / = no result shown. Compounds with a hit are over-represented: about 3.9% of the library has one in this group of screens.

SMILES | CRFR2-BP ag | ANO1 activ | TAAR1 antag | TMEM16A inh | CRFR2-BP antag | TAAR1 agonist | nonsel antag count | TAAR1 ant conf | Ga16 nonsel ag | TAAR1 ag count
CCN(CC)S(=O)(=O)c1ccc(C(C)NCC(=O)Nc2ccccc2C(=O)NC2CC2)cc1 (stereo unspecified) | . | . | 59 | / | . | . | 33 | 52 | . | .
CC(O)(c1cccc(F)c1)c1nc(-c2cccc3cccnc23)cs1 (stereo unspecified) | / | / | . | / | / | . | / | / | / | /
O=c1c2ccccc2nc(/C=C/c2cccnc2)n1CCc1ccccc1 | . | . | 60 | . | . | . | . | . | . | .
CCOC(=O)c1ccc(-c2ccc(/C=N/NC(=O)CN(c3ccccc3Br)S(C)(=O)=O)o2)cc1 | . | . | 56.8 | . | . | . | 28.9 | . | . | .
COc1cccc(COC(=O)C(Cc2ccccc2)NC(=O)c2ccco2)c1 (stereo unspecified) | . | / | . | / | . | . | / | / | / | /
COc1ccccc1/C=C/C(=O)NC(=S)N(C)C1CCCCC1 | . | . | 68 | . | . | . | 33 | . | . | .
CN(C)S(=O)(=O)c1cccc(NC(=O)COc2ccccc2C(=O)NCc2ccccc2)c1 | . | . | 62.8 | / | . | . | 24.8 | . | . | .
CCCc1cc(=O)[nH]c(SCC(=O)c2ccc3c(c2)OCCO3)n1 | . | . | . | . | . | . | / | / | / | /
CC(=O)c1sc2nc(C)cc(C)c2c1N | . | . | . | . | . | . | / | / | / | /
Cc1nc2scc(-c3ccccc3)c2c(=O)n1N=C1C=CC(=O)C=C1 | . | / | 62 | / | . | . | 56 | 54 | . | .
CSCCC(NC(=O)COc1ccccc1)C(=O)N1CCN(c2ccccc2O)CC1 (stereo unspecified) | . | . | . | . | . | . | / | / | / | /
CSc1ccc(CCNC(=O)c2ccc(CS(=O)Cc3ccc(Cl)cc3)o2)cc1 (stereo unspecified) | . | . | 52.5 | . | 79.5 | . | 31.6 | . | . | .
COC(=O)c1ccc(NC(=O)c2cccc(N3C(=O)C4C5C=CC(C6CC56)C4C3=O)c2)cc1 (stereo unspecified) | . | . | 65.4 | . | . | . | 58.1 | 74.5 | 14.6 | .
c1csc(CNc2nc(Oc3ccncc3)c3sccc3n2)c1 | / | / | . | / | / | . | / | / | / | /
O=C1NC[C@H](Cc2ccccc2)N(C[C@H]2CCCN2C[C@H](Cc2ccc(O)cc2)N2C[C@H](Cc3ccc(O)cc3)N(CC3CCCCCC3)C(=O)C2=O)C1=O | . | / | . | / | . | . | / | / | / | /
COCCOC(=O)c1cc(C(=O)c2cc(Cl)ccc2O)coc1=N | . | . | . | . | . | . | / | / | / | /
Cc1ccc(C(=O)NCC(=O)OCc2csc(-c3ccccc3)n2)cc1 | . | . | . | . | . | . | / | / | / | /
CCN(CC(=O)Nc1ccccc1OC)C(=O)c1cc(-c2ccccc2)nn1-c1ccccc1 | . | . | 60.6 | . | . | . | . | . | . | .
Cc1sc2ncnc(N3CCC(C(=O)N(C)CC(=O)Nc4ccccc4Cl)CC3)c2c1C | . | . | 64 | . | . | . | 25 | . | . | .
Cc1cc(C)c2c(N)c(C(=O)c3cccc(Cl)c3)sc2n1 | . | . | 63 | . | . | . | 23 | . | . | .
COc1ccc(CNC(=O)COc2cc3c(c4oc(=O)cc(C)c24)CCC(C)(C)O3)c(OC)c1 | / | / | 73 | / | / | . | 25 | . | . | .
COc1cccc(CN2CC(C(=O)NC3CCC3)CCC2=O)c1 (stereo unspecified) | . | . | . | . | . | . | / | / | / | /
O=C1N[C@@H](Cc2ccccc2)COC(=O)[C@H](Cc2ccc(F)cc2)CC/C=C/C[C@H]1CC(=O)N(CCO)Cc1ccccc1 | . | . | 65.7 | / | . | . | . | . | . | .
